Source: PubChem (several laboratories)
This is a sample that favours compounds with a hit; in the whole collection about 2.1% have one here.
Wee1 stabilizer = Wee1 degradation inhibitors, primary screen, cell-based, HeLa, Wee1K328M-luciferase, luminescence; AID 1321, 2008; reporter increase, % at 5 µM; Wee1-like protein kinase (Homo sapiens), P30291; 220,000 tested, 1.2% active; HeLa Luc-Wee1K328M stability; 100% = proteasome inhibitor MG132 effect;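 active = activation above the mean of all tested compounds plus 3 SD, set per screening run, cut at about 8.8% in these data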;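 also: cells exposed to compound for 20 h before luminescence read; 0% = DMSO alone and 100% = MG132 at 30 µM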
zVAD death inh = inhibitors of zVAD-triggered necroptosis, primary screen, L929 cells; L929 zVAD necroptosis rescue, ATP luminescence, 24 h; with zVAD 60 µM; viability rescue, % at 10 µM; 220,000 tested, 0.38% active; AID 1377, 2008;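 active = activation, scaled between plate controls, above about 75%, limit read from the data; inactive = activation under that limit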;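 also: 0% = zVAD with DMSO and 100% = DMSO alone without zVAD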
TNF death inh = inhibitors of TNF-alpha triggered necroptosis, primary screen, cell-based, Jurkat FADD-/-, single concentration | Jurkat FADD-/- TNF necroptosis rescue, ATP luminescence, 24 h; 0 = TNF only, 100 = no-TNF cells | activation (protection from cell death), % at 10 µM | 220,000 tested, 0.068% active;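 active = activation, meaning protection from cell death, of at least 50% relative to plate controls; inactive = activation below 50%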;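 also: necroptosis triggered by 40 ng/mL TNF-alpha added together with compound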
Pf gametocyte = late stage P. falciparum gametocyte viability inhibitors, primary screen, ATP luminescence, HTS; P. falciparum stage V gametocytes, 24 h; inhibition, % at 10.9 µM; 150,000 tested, 0.065% active;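 active = inhibition above the mean plus 3 SD of compounds within the control limits, set per campaign, cut at about 38% in these data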;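 also: 0% = DMSO wells and 100% = medium only without gametocytes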
Calpain2 inh = inhibitors of pig calpain II, primary screen, biochemical, fluorogenic peptide substrate, 1536-well. purified calpain II, 30 min. inhibition, % at 16 µM. 220,000 tested, 0.37% active;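 active = inhibition above about 50%, limit read from the data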
RBBP9 inhibitor = human RBBP9 inhibitors, primary screen, biochemical, fluorescence polarization, FP-Rh probe, HTS | Serine hydrolase RBBP9 (Homo sapiens), O75884 | recombinant RBBP9 | inhibition, % at 7.94 µM | 220,000 tested, 0.2% active;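 active = inhibition above the campaign mean of all tested compounds plus 3 SD, cut at about 14% in these data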;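 also: plate controls were DMSO wells with RBBP9 for no effect and wells lacking RBBP9 protein for full effect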
Target sequence (O75884 whole entry, looked up): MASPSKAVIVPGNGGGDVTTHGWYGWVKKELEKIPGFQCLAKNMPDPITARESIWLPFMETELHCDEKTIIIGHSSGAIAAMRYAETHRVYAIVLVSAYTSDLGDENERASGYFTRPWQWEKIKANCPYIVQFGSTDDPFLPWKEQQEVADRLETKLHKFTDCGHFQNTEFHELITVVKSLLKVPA
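Measured by – fluorescence polarization · Test system – RBBP9 protein · Input – 2.5 µM RBBP9 dispensing solution, before mixing · Measure – percent inhibition from mP, scaled between DMSO and no-protein wells · Benchmarks – DMSO-treated enzyme wells and wells lacking RBBP9 · Times – preincubation 30 min plus labeling 45 min at 25 °C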
* hit, by the source's call; i = inactive; x = no result shown.

SMILES	Wee1 stabilizer	zVAD death inh	TNF death inh	Pf gametocyte	Calpain2 inh	RBBP9 inhibitor
Cc1cccc2nc(COc3ccc4ccccc4c3Br)cn12	11*	-1	-1	6	-6	-12
COc1ccc(CNc2nc3c(c(=O)n(Cc4ccc(Cl)cc4)c(=O)n3C)n2C)cc1	-1	1	-12	-2	84*	3
CN(C)S(=O)(=O)c1ccc(S(=O)(=O)N(Cc2ccco2)Cc2ccccc2Cl)cc1	1	0	1	x	16	-6
CC(C)OC(=O)Nc1ccc2c(c1)N(C(=O)N1CCN(C)CC1)c1ccccc1CC2	11*	-2	-17	15	11	0
CCOC(=O)c1ccc2nc(NC(C)=O)sc2c1	9.4*	5	1	7	0	-3
C[C@@]1([C@@H](NC(=O)c2cccs2)c2ccc(-c3ccccc3)cc2)C[C@H]1C1CCCCC1	3	6	2	x	-10	-10
CCOC(=O)CCNC(=O)N1CCC(CCOc2ccccc2)(C(=O)OCC)CC1	x	x	x	2	x	x
COc1ccc(C(=O)NCC(C)(C)SCc2c(C)cc(C)cc2C)cc1	0	0	-5	x	56*	-9
Cc1ccc(C(=O)Oc2cccc(-n3cnnn3)c2)cc1	-2	0	1	-1	62*	-2
Cc1cnc(NC(=O)C2COc3ccccc3O2)s1 (stereo not drawn)	-2	1	76*	x	-16	-4
CCn1c2ccccc2c2cc(N=C3SC(CC(=O)Nc4ccccc4)C(=O)N3C)ccc21 (stereo not drawn)	17*	1	0	17	43	-5
O=C(NCCOc1ccccc1)c1ccccc1NC(=O)C1CCCO1 (stereo not drawn)	9.9*	0	2	2	8	-4
O=C(Nc1ccccc1)/C(=C\c1cccs1)NC(=O)c1ccccc1	-1	0	1	-38	-5	-4
Cc1ccccc1-c1nnc(-c2ccccc2)o1	1	2	-1	x	2	-5
O=C(Nc1ccc(Cl)cc1)c1ccc(CN2CCc3ccccc3C2)cc1	x	x	x	-2	x	x
CC(C)C(O)(C#CCN1CCCC1)c1ccccc1 (stereo not drawn)	0	0	0	10	-14	-14
CCOc1ccc(-n2nc(C(=O)NCCOC)c3ccccc3c2=O)cc1	0	0	0	-3	2	-10
CCOC(=O)C1=C(C)N(C)C(=S)NC1c1ccccc1 (stereo not drawn)	3	0	2	12	-3	-6
COc1ccc(-n2nnnc2SCC(=O)Nc2cccc(O)c2)cc1	x	x	x	-23	x	x
COCCNC(=O)Cn1cnc([N+](=O)[O-])n1	9.6*	0	0	-20	20	-6
CC12CCC(c3c(CO)nn(-c4ccccc4)c31)C2(C)C (stereo not drawn)	10*	0	-2	5	0	2
CC/C(O)=C1\C(=O)CCCC1=NCc1nc2ccccc2[nH]1	0	2	2	3	37	-10
Cc1ccc(NCc2nnc(SCC(=O)N(Cc3ccccc3)C(C)(C)C)o2)c(C)c1	2	0	-5	x	60*	3
NC(=O)c1ccc(-n2nnnc2SCC(=O)Nc2ccccc2-c2ccccc2)cc1	0	73	-8	x	65*	1
COc1ccc(Nc2nc(=O)c3cc([N+](=O)[O-])ccc3s2)cc1	2	0	25	-12	60*	-2
SMILES	Wee1 stabilizer	zVAD death inh	TNF death inh	Pf gametocyte	Calpain2 inh	RBBP9 inhibitor
Cc1ccc(NC(=O)C(Cc2ccccc2)n2cccc2)cc1 (stereo not drawn)	-1	1	0	-7	18	-2
COc1ccccc1NC(=S)NC(=O)c1ccc(-c2ccc(Cl)cc2)o1	14*	0	-8	x	0	-6
O=c1cc(NCCc2ccccc2)c2ccccc2o1	9.0*	0	-1	3	-27	-3
CCCC(=O)Nc1ccc(Cl)c(NC(=S)NC(=O)c2cc3ccccc3o2)c1	5	6	3	-3	52*	-5
COc1ccc2nc(N3CCCCC3)c(/C=C3\SC(=S)NC3=O)cc2c1	-2	3	-1	28	27	-8
CCOC(=O)C1=C(CCc2ccccc2)NC(=O)NC1c1ccc(C#N)cc1 (stereo not drawn)	x	x	x	-25	x	x
Cc1ccc(-c2noc(CN(C(=O)CCCCCN3C(=O)c4ccccc4C3=O)C(C)C)n2)cc1	2	0	-3	x	55*	-4
O=C(CN(Cc1ccccc1)S(=O)(=O)c1ccc2c(c1)OCCO2)N/N=C/c1ccc(F)cc1	0	1	-7	x	-32	-14
Cc1csc(Nc2ccccc2)[n+]1-c1ccccc1	4	1	56*	7	-3	-1
CCOc1ccc(Cl)cc1S(=O)(=O)N1CCN(c2ccc(F)cc2)CC1	-1	0	3	-14	59*	-1
O=C(N/N=C/c1ccc(Br)s1)c1ccc([N+](=O)[O-])cc1	9.0*	0	-2	1	-37	1
CCCCC(CCC(=O)Nc1nccs1)C(=O)O (stereo not drawn)	-2	1	0	-5	22	2
COCC(C)NC(=O)CCc1nnc(C2(c3ccc(Cl)cc3)CCC2)o1 (stereo not drawn)	8.9*	-1	-1	-1	-13	-5
Cc1cccc(C)c1N(CC(=O)Nc1cc(Cl)ccc1Oc1ccccc1)S(C)(=O)=O	-2	0	-3	x	52*	-12
O=c1c2ccccc2[nH]c2ccccc12	4	6	-3	x	i	-1
CCn1c(N2CCN(S(=O)(=O)c3ccc(F)cc3)CC2)nc2ccccc21	3	-1	2	8	-3	0
O=C(CSc1nc2[nH]ncc2c(=O)n1-c1ccccc1Cl)N1CCCC1	3	0	1	-30	16	-5
Cc1cc(C)cc(N(C(=O)CNS(=O)(=O)c2ccccc2)C(C(=O)NCc2ccccc2)c2ccc(C)o2)c1 (stereo not drawn)	11*	0	2	-6	10	-3
COc1cc(OC)c(S(=O)(=O)Nc2ccccc2N2CCOCC2)cc1NC(C)=O	4	0	0	3	-17	-6
CCOC(=O)N1CCC(NC(=O)c2ccc3c(c2)ncn3C2CCCC2)CC1	2	9	2	-26	77*	-3
CN(Cc1ccccc1)CC(O)COc1ccc(CNCCCOc2cccnc2)cc1 (stereo not drawn)	8.9*	0	0	7	13	-5
